Data taken from paper PMC4873341 (Molecular cancer therapeutics, 2016).
Read-outs that look alike come from different tables or passages of the source.

Key:
Hh pathway = type: cell-based; conditions: for Hh pathway inhibition by single drug at subtherapeutic dose: posaconazole 1 μM, KAAD-cyclopamine 10 nM, vismodegib 20 nM, SHHN CM; for Induction of Hh pathway activation by sterol alone: Shh-Light2 cells, absence of SHHN conditioned medium
SMO = SMO (Mus musculus, UniProt P56726); assay: Fluorescent BODIPY-cyclopamine competition assay; type: binding; conditions: BODIPY-cyclopamine 5 nM
Hh pathway (SMO) [1] = assay: SHH-Light2 reporter assay stimulated with SAG; type: cell-based; conditions: for EC50: read-out: EC50 of SAG
[2] = test system: ASZ and BSZ basal cell carcinoma cells; assay: Quantitative PCR of Gli1 transcript in ASZ and BSZ basal cell carcinoma cells; type: cell-based, murine; conditions: posaconazole 1 μM; KAAD-cyclopamine 40 nM; GDC-0449 40 nM; 2 days
[3] = test system: cytochrome P450 (CYP) 3A4; conditions: cited from earlier work
CYP2C9 = conditions: cited from earlier work
CYP2C19 = conditions: cited from earlier work
[4] = test system: Hh pathway (Ptch-/- murine embryonic fibroblast cells); type: cell-based; conditions: Mus musculus, read-out: IC50 of Hh pathway inhibition
SMOA1 (SMO W539L) mutant = type: cell-based; conditions: Shh-Light2 SmoA1 cells
Hh pathway (SMO) [5] = assay: SHH-Light2 reporter assay stimulated with 20; type: cell-based
[6] = test system: SMO accumulation in primary cilia; type: cell-based; conditions: SHHN and posaconazole 7.5 μM; ~87% with SHHN and vehicle; p < 0.0001
Outline: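 NIH-3T3 cells were stimulated with SHHN conditioned medium together with 7.5 μM test compound or vehicle. Cells were immunostained for SMO (rabbit polyclonal, 1:750) and acetylated tubulin (mouse monoclonal, 1:1000), then detected with AlexaFluor 488 and 594 secondaries. Confocal images were scored for the percentage of primary cilia with SMO; mean ± S.D. of at least 7 fields.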

[7] = Plasma pharmacokinetic study, single oral dose; type: in vivo, Balb-c mice; conditions: for AUC(0-t) / Cmax: Balb-c, mouse, plasma, po
Outline: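 Balb-c mice, given acidified drinking water (pH 2.5), received one oral gavage of test-compound oral suspension diluted in sterile water (30 or 60 mg/kg). Mice were killed at various times. Plasma was extracted with methanol/formic acid containing tolbutamide internal standard and analysed by LC-MS/MS (C18 column). Parameters came from noncompartmental analysis; 3 mice per time point, mean ± S.D.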

[8] = test system: murine Ptch+/-;p53-/- BCC allografts; assay: Tumor growth of subcutaneous BCC allografts; type: in vivo, mice; conditions: 30 mg/kg or 60 mg/kg twice-daily, oral gavage; p < 0.005
[9] = test system: Hh pathway in allografted BCC tumors; assay: Gli1 mRNA in allografted BCC tumors; type: in vivo, mice; conditions: 30 or 60 mg/kg twice per day by oral gavage for 5 days; p = 0.0224, p = 0.0033
BCC tumors = assay: Necrosis scoring of H&E sections of BCC tumors; type: in vivo, mice; conditions: posaconazole treated vs vehicle control; p = 0.0028
[10] = test system: drug-resistant SMO mutants (D477G, E522K, G457S, S392N, D388N, N223D, L225R); type: cell-based, murine
CYP 1A2 = conditions: cited from earlier work
CYP 2C8 = conditions: cited from earlier work
CYP 2D6 = conditions: cited from earlier work
CYP 2E1 = conditions: cited from earlier work
SMO-G457S = type: cell-based, murine
[11] = increasing concentrations of posaconazole
[12] = higher than human values of ref 41

Chain of SMO (P56726 33-793): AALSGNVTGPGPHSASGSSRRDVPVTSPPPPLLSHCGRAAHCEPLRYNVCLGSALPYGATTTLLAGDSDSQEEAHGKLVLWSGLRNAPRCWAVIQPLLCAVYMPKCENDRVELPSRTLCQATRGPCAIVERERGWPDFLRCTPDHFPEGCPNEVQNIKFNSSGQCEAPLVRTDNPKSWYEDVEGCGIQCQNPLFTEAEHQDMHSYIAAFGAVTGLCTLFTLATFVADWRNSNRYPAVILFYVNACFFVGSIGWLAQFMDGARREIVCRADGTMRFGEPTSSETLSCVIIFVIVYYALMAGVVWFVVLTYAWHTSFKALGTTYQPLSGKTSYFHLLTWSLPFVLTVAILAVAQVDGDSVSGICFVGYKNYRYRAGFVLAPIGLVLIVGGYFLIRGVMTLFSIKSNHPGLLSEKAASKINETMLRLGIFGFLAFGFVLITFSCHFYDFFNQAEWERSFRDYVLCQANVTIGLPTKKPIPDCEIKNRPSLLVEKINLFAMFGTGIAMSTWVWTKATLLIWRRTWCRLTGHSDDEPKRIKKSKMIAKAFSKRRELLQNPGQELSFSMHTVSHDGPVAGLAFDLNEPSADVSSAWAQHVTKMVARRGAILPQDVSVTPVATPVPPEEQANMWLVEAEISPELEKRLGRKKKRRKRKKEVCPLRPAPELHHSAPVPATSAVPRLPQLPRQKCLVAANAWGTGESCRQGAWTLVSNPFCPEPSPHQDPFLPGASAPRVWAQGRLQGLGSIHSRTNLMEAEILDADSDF

Q: What does the source list for `CC1=C2C[C@H]3[C@@H](CC=C4CC(=O)CC[C@@]43C)[C@@H]2CC[C@]12O[C@@H]1C[C@H](C)CN(CCNC(=O)CCCCCNC(=O)CCc3ccccc3)[C@H]1[C@H]2C` [KAAD-cyclopamine]?
A: Hh pathway inhibition by single drug at subtherapeutic dose (Hh pathway): partially inhibited the Hh pathway; IC50 (Hh pathway; read-out: IC50 of Hh pathway inhibition (given as 1x IC50), SHH-Light2 cells): 20 nM; Fluorescence of BODIPY-cyclopamine bound to SMO (SMO; KAAD-cyclopamine 200 nM and 400 nM): reduced the fluorescence of BD bound to SMO to baseline levels; Shift (increase) of the EC50 of SAG (Hh pathway (SMO) [1]; KAAD-cyclopamine 20 nM (1x IC50)): ~ 3.5 fold; Pathway inhibition as measured by Gli1 mRNA, single drug [2]: significantly inhibited the pathway

Q: Which results are given for `CNC1CCC(N(Cc2cccc(-c3ccncc3)c2)C(=O)c2sc3ccccc3c2Cl)CC1` (stereo not drawn) [SAG]?
A: EC50 (Hh pathway (SMO) [1]; 0 nM KAAD-cyclopamine): 34 nM; EC50 (Hh pathway (SMO) [1]; with 100 nM KAAD-cyclopamine): 244 nM

Q: With `CC(C)CCC[C@@H](C)[C@H]1CC[C@H]2[C@@H]3CC=C4C[C@@H](O)CC[C@]4(C)[C@H]3CC[C@]12C` [cholesterol] as the compound, how does the “Induction of Hh pathway activation by sterol alone” value (shortened to “Induction of Hh pathway activation”) (Hh pathway) read?
A: insufficient to induce Hh pathway activation

Q: For `CC(C)=CCC[C@@H](C)[C@H]1CC[C@H]2[C@@H]3CC=C4C[C@@H](O)CC[C@]4(C)[C@H]3CC[C@]12C` [desmosterol], which “Induction of Hh pathway activation” value (Hh pathway) is on record?
A: insufficient to induce Hh pathway activation

Q: With `CC(O)C(C)n1ncn(-c2ccc(N3CCN(c4ccc(OCC5COC(Cn6cncn6)(c6ccc(Cl)cc6Cl)O5)cc4)CC3)cc2)c1=O` (stereo not drawn) [hydroxy-itraconazole] as the compound, how does the CYP3A4 inhibition [3] read?
A: strong inhibitors and substrates

Q: What about the CYP2C9 inhibition (CYP2C9) of the same compound?
A: weaker inhibitors

Q: And the CYP2C19 inhibition (CYP2C19)?
A: weaker inhibitors

Q: Which results are given for `CCC(C)n1ncn(-c2ccc(N3CCN(c4ccc(OCC5COC(Cn6cncn6)(c6ccc(Cl)cc6Cl)O5)cc4)CC3)cc2)c1=O` (stereo not drawn) [itraconazole]?
A: CYP3A4 inhibition [3]: strong inhibitors and substrates; CYP2C9 inhibition (CYP2C9): weaker inhibitors; CYP2C19 inhibition (CYP2C19): weaker inhibitors

Q: For `CC(C)CCC[C@@H](C)[C@H]1CC[C@H]2C3=CC[C@H]4C[C@@H](O)CC[C@]4(C)[C@H]3CC[C@]12C` [lathosterol], which “Induction of Hh pathway activation” value (Hh pathway) is on record?
A: insufficient to induce Hh pathway activation

Q: With `CC[C@@H]([C@H](C)O)n1ncn(-c2ccc(N3CCN(c4ccc(OC[C@@H]5CO[C@@](Cn6cncn6)(c6ccc(F)cc6F)C5)cc4)CC3)cc2)c1=O` [posaconazole] as the compound, how does the “Decrease of the IC50 of posaconazole by KAAD-cyclopamine” value (Hh pathway; increasing concentrations of KAAD-cyclopamine) read?
A: ~ 2.5 fold

Q: And the “Hh pathway inhibition by single drug at subtherapeutic dose” value (Hh pathway)?
A: partially inhibited the Hh pathway

Q: And the IC50 [4]?
A: 986 nM

Q: And the “Inhibition of pathway activity” value (SMOA1 (SMO W539L) mutant)?
A: no inhibitory effect

Q: And the “Fluorescence of BODIPY-cyclopamine bound to SMO” value (SMO; increasing concentrations up to 10 μM)?
A: did not significantly decrease the fluorescence

Q: What about the “Effect on maximal induction of pathway activation by SAG” value (Hh pathway (SMO) [1]; posaconazole 0 to 7.5 μM) of the same compound?
A: significantly decreased the maximal induction of pathway activation

Q: What about the “Effect on the EC50 of SAG” value (Hh pathway (SMO) [1]; posaconazole 0 to 7.5 μM) of the same compound?
A: did not significantly alter the EC50 of SAG

Q: What about the IC50 (Hh pathway (SMO) [5]; Shh Light2, read-out: IC50 of pathway activation by 20(S)-hydroxycholesterol) of the same compound?
A: 164 nM

Q: And the “Effect on maximal pathway activation of 20(S)-hydroxycholesterol” value (Hh pathway (SMO) [5]; [11])?
A: decreased maximal pathway activation

Q: And the “Effect on the EC50 of 20(S)-hydroxycholesterol” value (Hh pathway (SMO) [5]; [11])?
A: did not significantly alter the EC50 of the oxysterol

Q: What about the “Pathway inhibition as measured by Gli1 mRNA, single drug” value [2] of the same compound?
A: significantly inhibited the pathway

Q: And the “Primary cilia with SMO accumulation” value [6]?
A: ~ 16%

Q: And the AUC(0-t) ([7]; 30 mg/kg)?
A: 245 µg·h/mL

Q: What about the Cmax ([7]; 30 mg/kg) of the same compound?
A: 16100 ng/mL

Q: And the AUC(0-t) ([7]; 60 mg/kg)?
A: 288 µg·h/mL

Q: What about the Cmax ([7]; 60 mg/kg) of the same compound?
A: 15900 ng/mL

Q: And the “AUC0-24h, murine 30 mg/kg relative to human 800 mg single dose” value [7, 12]?
A: ~ 5 x

Q: And the “Plasma Cmax, murine 30 mg/kg relative to human 800 mg single dose” value [7, 12]?
A: ~ 12 x

Q: What about the “Tumor growth compared to vehicle control” value [8] of the same compound?
A: significantly suppressed tumor growth

Q: And the “Hh pathway inhibition in tumors as measured by Gli1 mRNA” value [9]?
A: significant inhibition of the Hh pathway

Q: And the “Tumor necrosis (necrosis score 0-3)” value (BCC tumors)?
A: significant levels of necrosis

Q: And the “Activity against drug-resistant SMO mutants, single drug” value ([10]; Smo-/- fibroblasts, SHHN CM)?
A: showed inhibitory activity against all of the tested drug-resistant SMO mutants

Q: And the CYP3A4 inhibition [3]?
A: inhibits

Q: And the CYP2C9 inhibition (CYP2C9)?
A: does not inhibit

Q: What about the CYP1A2 inhibition (CYP 1A2) of the same compound?
A: does not inhibit

Q: What about the CYP2C8 inhibition (CYP 2C8) of the same compound?
A: does not inhibit

Q: And the CYP2D6 inhibition (CYP 2D6)?
A: does not inhibit

Q: And the CYP2E1 inhibition (CYP 2E1)?
A: does not inhibit

Q: Which “Response of sonidegib-resistant SMO mutants” value ([10]; sonidegib 0.5 μM (~80x IC50)) does the source give for `Cc1c(C(=O)Nc2ccc(N3C[C@@H](C)O[C@@H](C)C3)nc2)cccc1-c1ccc(OC(F)(F)F)cc1` [sonidegib] here?
A: resistant

Q: And the “Response of SMO-G457S” value (SMO-G457S; sonidegib 0.05 μM)?
A: resistant

Q: What about the “Response of SMO-G457S” value (SMO-G457S; sonidegib 0.5 μM) of the same compound?
A: inhibited

Q: For `CS(=O)(=O)c1ccc(C(=O)Nc2ccc(Cl)c(-c3ccccn3)c2)c(Cl)c1` [vismodegib], which “Hh pathway inhibition by single drug at subtherapeutic dose” value (Hh pathway) is on record?
A: partially inhibited the Hh pathway

Q: And the “Pathway inhibition as measured by Gli1 mRNA, single drug” value [2]?
A: significantly inhibited the pathway

Q: And the “Response of vismodegib-resistant SMO mutants (D477G, E522K)” value ([10]; vismodegib 0.5 μM (~40x IC50))?
A: resistant

Q: With `C[C@@H](c1ncncc1F)[C@](O)(Cn1cncn1)c1ccc(F)cc1F` [voriconazole] as the compound, how does the IC50 (Hh pathway; Shh Light2, read-out: No detectable inhibition of the Hh pathway up to) read?
A: > 40000 nM
